Source: ChEMBL document CHEMBL1138346, “BINOL-amino acid conjugates as triggerable carriers of DNA-targeted potent photocytotoxic agents” (J Med Chem, 2007)
Activity calls are given as the source filed them. No cut-off for these calls is given here.

Legend:
[1] = tested on: Escherichia coli; test: Induction of pBR322 cross-linking in absence of irradiation by alkaline agarose gel assay
[2] = tested on: LoVo; test: Selectivity index, ratio of CC50 for LoVo cells to EC50 for UV irradiated LoVo cells; assay type: functional, Homo sapiens
Procedure, shortened: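 Ratio CC50/EC50 in LoVo cells; both from MTT after 24 h compound exposure (12 nM–200 µM, 1% DMSO), then 24 h more either in the dark or after 30 min irradiation at 360 nm. Mean of three triplicate experiments.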

[3] = Partition coefficient, log P of the compound; assay type: physicochemical; conditions: octanol/water
Procedure, shortened: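 Calculated log P of neutral form by Crippen fragmentation method.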

[4] = tested on: LoVo; test: Cytotoxicity against human LoVo cells after 24 hrs by MTT assay; assay type: functional
Procedure, shortened: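 Dark cytotoxicity (CC50), LoVo human colorectal adenocarcinoma in DMEM/F-12 1:1 with 10% FBS, 37 °C, 5% CO2. 1.75 × 10^4 cells/well plated overnight; compound 12 nM–200 µM in DMSO (1% final) for 24 h, then washed and fresh medium, kept in dark 24 h more at 37 °C. MTT read at 540 nm; mean of three experiments in triplicate.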

[5] = Induction of pBR322 cross-linking after irradiation by alkaline agarose gel assay; conditions: Escherichia coli
Procedure, shortened: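 pBR322 (0.5 µg/sample) with compound 0.62–80 µM (DMSO stock diluted in water), 50 mM phosphate pH 7.5, irradiated on ice 20 min at 360 nm, 120 W. Run on 1% alkaline agarose (50 mM NaOH, 1 mM EDTA), 12 V, 15–16 h, ethidium bromide stain. Value is lowest concentration giving interstrand cross-link band.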

[6] = tested on: LoVo; test: Photocytotoxicity against UV irradiated human LoVo cells after 24 hrs by MTT assay; assay type: functional, cell-based
Procedure, shortened: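 LoVo cells in DMEM/F-12 1:1 with 10% FBS, plated at 1.75 × 10^4 cells/well overnight. Exposed 24 h to 12 nM–200 µM compound (DMSO, 1% final), washed, fresh medium, irradiated 30 min at 360 nm, then 24 h at 37 °C. MTT absorbance at 540 nm, survival relative to solvent controls; EC50 from mean of three experiments in triplicate.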

[7] = tested on: Escherichia coli; test: Induction of pBR322 cross-linking after irradiation at 20 mM at pH 5.5 by alkaline agarose gel assay
[8] = Homo sapiens, LoVo, light or radiation study, 24 h

Row | Activity [1] | logP [3] | Minimum concentration for DNA interstrand cross-linking [5] [µM] | Activity [7] | SMILES | Ratio CC50/EC50 [2] | CC50 [4] [µM] | EC50 [6, 8] [µM] | EC50 ([6]; lovo) [µM]
1 | inactive | 4.38 | > 40 |  | COC(=O)[C@H](C)NCc1cc2ccccc2c(-c2c(O)c(CN[C@@H](C)C(=O)OC)cc3ccccc23)c1O | 0.4 | 1.5 | 4 | 
2 |  |  |  |  | COC(=O)[C@@H]1CCCN1Cc1cc2ccccc2c(-c2c(O)c(CN3CCC[C@H]3C(=O)OC)cc3ccccc23)c1O (stereo in doubt; (R,S,S)-5) [listing 1 of 2 here] | >860 | > 200 | 0.23 | 
3 | inactive | 6.15 | 5 |  | COC(=O)[C@@H](NCc1cc2ccccc2c(-c2c(O)c(CN[C@H](C(=O)OC)C(C)C)cc3ccccc23)c1O)C(C)C | 108 | 14 | 0.13 | 
4 |  |  |  |  | O=C(O)[C@@H]1CCCN1Cc1cc2ccccc2c(-c2c(O)c(CN3CCC[C@H]3C(=O)O)cc3ccccc23)c1O (stereo in doubt; (R,S,S)-6) [listing 1 of 2 here] |  | > 200 | > 200 | 
5 |  | 4.81 |  |  | COC(=O)[C@@H]1CCCN1Cc1cc2ccccc2c(-c2c(O)c(CN3CCC[C@H]3C(=O)OC)cc3ccccc23)c1O (stereo in doubt; (S,S,S)-5) [listing 1 of 2 here] | >900 |  |  | 0.22
6 | inactive |  | 2.5 | Active | O=C(O)[C@@H]1CCCN1Cc1cc2ccccc2c(-c2c(O)c(CN3CCC[C@H]3C(=O)O)cc3ccccc23)c1O (stereo in doubt; (R,S,S)-6) [listing 2 of 2 here] |  |  |  | 
7 | inactive |  | 1.25 |  | C[N+](C)(C)Cc1cc2ccccc2c(-c2c(O)c(C[N+](C)(C)C)cc3ccccc23)c1O |  | > 200 | > 200 | 
8 |  | 4.28 |  |  | O=C(O)[C@@H]1CCCN1Cc1cc2ccccc2c(-c2c(O)c(CN3CCC[C@H]3C(=O)O)cc3ccccc23)c1O (stereo in doubt; (S,S,S)-6) [listing 1 of 2 here] |  |  |  | 
9 | inactive |  | 2.5 | Active | O=C(O)[C@@H]1CCCN1Cc1cc2ccccc2c(-c2c(O)c(CN3CCC[C@H]3C(=O)O)cc3ccccc23)c1O (stereo in doubt; (S,S,S)-6) [listing 2 of 2 here] |  |  |  | 
10 | inactive |  | 20 |  | COC(=O)[C@@H]1CCCN1Cc1cc2ccccc2c(-c2c(O)c(CN3CCC[C@H]3C(=O)OC)cc3ccccc23)c1O (stereo in doubt; (R,S,S)-5) [listing 2 of 2 here] |  |  |  | 
11 | inactive |  | 20 |  | COC(=O)[C@@H]1CCCN1Cc1cc2ccccc2c(-c2c(O)c(CN3CCC[C@H]3C(=O)OC)cc3ccccc23)c1O (stereo in doubt; (S,S,S)-5) [listing 2 of 2 here] |  |  |  | 
12 | inactive | 3.34 | 20 | Active | NCCCC[C@H](NCc1cc2ccccc2c(-c2c(O)c(CN[C@@H](CCCCN)C(=O)O)cc3ccccc23)c1O)C(=O)O |  | > 200 | > 200 | 
13 | inactive | 2.44 | < 0.5 |  | Cc1cc2cc3c(C)cc(=O)oc3c(C)c2o1 [TRIOXSALEN] | >210 | > 200 | 0.94 | 
